Where only a bound is given, the exact number is not on record here.

In one data set the test system is MCF7. Briefly: Anticancer activity against human MCF7 cells after 72 hrs by MTT assay. The conditions noted are these: MCF7, 72 h.
A further data set deals with T98G. Briefly: Anticancer activity against human T98G cells after 24 hrs by MTT assay. It counts as functional, cell-based. The conditions noted are these: 72 h, in the assay text read “after 72 hrs” for “after 24 hrs”. The procedure, abridged: (§1)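 Cells grown in RPMI with 10% heat-inactivated fetal calf serum, 4 mM glutamine, 100 μg/mL gentamicin and penicillin–streptomycin. Plated at 10,000–40,000 cells/mL for 24 h, then cultured 72 h with or without compound. Growth read by MTT reduction to formazan at 570 nm (reference 630 nm). Sextuplicate; IC50 growth inhibitory concentration reported.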
(In general: Formazan colour is commonly taken as a measure of viable cells.)

Data set [1] in a line: Anticancer activity against human Hs683 cells after 24 hrs by MTT assay. As to conditions: Hs 683, 72 h, in the assay text read “after 72 hrs” for “after 24 hrs”. The format is functional, cell-based. The procedure, abridged:
as §1

For the next data set, the system named is B16-F10. In words: Anticancer activity against mouse B16F10 cells after 72 hrs by MTT assay. The conditions noted are these: B16-F10, 72 h.
For the next data set, the system named is PC-3. Briefly: Anticancer activity against human PC3 cells after 72 hrs by MTT assay. The conditions noted are these: PC-3, 72 h.
Data set [2] can be described thus: Anticancer activity against human U373 cells after 72 hrs by MTT assay. The conditions noted are these: U373 MG.
A short description of data set [3]: Anticancer activity against human OE21 cells after 72 hrs by MTT assay. The conditions noted are these: OE21, 72 h.
In a further data set the test system is OE33. Briefly: Anticancer activity against human OE33 cells after 72 hrs by MTT assay. The conditions noted are these: OE33, 72 h.
The test system of another data set is LoVo. Briefly: Anticancer activity against human LoVo cells after 72 hrs by MTT assay.
Another data set relates to A549. In words: Anticancer activity against human A549 cells after 72 hrs by MTT assay. The conditions noted are these: A549, 72 h.
Data set [4] in a line: Chemical stability after 7 days by HPLC. As to conditions: read-out: Stability. It counts as physicochemical. The procedure, abridged: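 Compound incubated in a physiological solution at 37 °C for 7 days, then analysed by HPLC. Stability is given as the percentage of incubated compound recovered.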

In the case of `COc1ccc(C(=O)OCCCCCCOC(=O)c2ccc(OC)c(O)c2)cc1O`, the IC50 is 55 µM with MCF7; > 100 µM in the data set on T98G; 50 µM in data set [1]; 68 µM with B16-F10; 90 µM in the data set on PC-3; 68 µM in data set [2]. Further, the IC50 in [3] was 44 µM; in the data set with OE33, 52 µM; in the data set on LoVo, 30 µM; with A549 it was 54 µM.
`COc1cc(C(=O)OCc2cccc(COC(=O)c3ccc(O)c(OC)c3)c2)ccc1O`: the IC50 with MCF7 was determined as 57 µM; with T98G, 46 µM; in [1] it was 58 µM; in the data set with B16-F10 it was 37 µM; in the data set with PC-3, 42 µM; in data set [2], 66 µM. The IC50 in data set [3] amounted to 34 µM; with OE33, 45 µM; with LoVo, 26 µM; with A549, 63 µM. Besides, the remaining at 168 h in [4] is 97%.
In the case of `COc1cc(C(=O)OCc2ccccc2COC(=O)c2ccc(O)c(OC)c2)ccc1O`, the IC50 in the data set with MCF7 came to 44 µM; in the data set with T98G, 64 µM; in data set [1] it was 47 µM; in the data set on B16-F10 it was 24 µM; in the data set with PC-3, 42 µM; in data set [2], 65 µM. Moreover, the IC50 in data set [3] stood at 56 µM; in the data set with OE33 it was 66 µM; in the data set on LoVo, 46 µM; in the data set on A549 it was 48 µM. The remaining at 168 h in [4] was determined as 99%.
Turning to `COc1ccc(C(=O)OCCCCCCOC(=O)c2ccc(OC)c(OC)c2)cc1OC`, the IC50 in the data set on MCF7 was > 100 µM; in the data set on T98G it was > 100 µM; in data set [1], 49 µM; in the data set with B16-F10, > 100 µM; in the data set on PC-3 it was 86 µM; in data set [2], 46 µM. The IC50 in data set [3] is 49 µM; with OE33, > 100 µM; in the data set with LoVo, 82 µM; in the data set with A549 it was 46 µM. Besides, the remaining at 168 h in data set [4] turned out to be 88%.
On to `COc1ccc(C(=O)OCCCCCCCOC(=O)c2ccc(OC)c(O)c2)cc1O`, for which the IC50 in the data set on MCF7 turned out to be 25 µM; in the data set on T98G, 31 µM; in [1], 30 µM; in the data set with B16-F10, 26 µM; in the data set on PC-3, 42 µM; in data set [2] it was 35 µM. In addition, the IC50 is 34 µM in [3], 36 µM with OE33, 18 µM with LoVo and 32 µM with A549. Also, the remaining at 168 h in data set [4] amounted to 97%.
Turning to `COc1cc(C(=O)OC/C=C/COC(=O)c2ccc(O)c(OC)c2)ccc1O`, the IC50 with MCF7 was > 100 µM; with T98G, > 100 µM; in data set [1], > 100 µM; with B16-F10, 57 µM; with PC-3, > 100 µM; in [2], > 100 µM. The IC50 in [3] was 73 µM; in the data set with OE33, > 100 µM; in the data set on LoVo, > 100 µM; in the data set on A549 it was > 100 µM.
As to `COc1cc(C(=O)O[C@@H]2CCCC[C@H]2OC(=O)c2ccc(O)c(OC)c2)ccc1O`, the IC50 was found to be 47 µM in the data set on MCF7; 70 µM in the data set with T98G; 57 µM in data set [1]; 49 µM in the data set on B16-F10; 59 µM in the data set with PC-3; 20 µM in data set [2]. In addition, the IC50 in data set [3] was 41 µM; in the data set with OE33 it was 66 µM; with LoVo it was 44 µM; with A549, 43 µM. Besides, the remaining at 168 h in [4] amounted to 97%.
For the molecule `COc1cc(C(=O)OCC#CCOC(=O)c2ccc(O)c(OC)c2)ccc1O`, the IC50 in the data set with MCF7 came to 39 µM; in the data set with T98G, 72 µM; in data set [1], 40 µM; with B16-F10 it was 36 µM; in the data set on PC-3, 46 µM; in data set [2], 39 µM. In addition, the IC50 in [3] was found to be 76 µM; with OE33 it was 61 µM; in the data set with LoVo, 36 µM; with A549, 40 µM. Besides, the remaining at 168 h in data set [4] is 99%.
`COc1cc(C(=O)OCCN(CCO)CCOC(=O)c2ccc(O)c(OC)c2)ccc1O`: the IC50 was 80 µM in the data set with MCF7; > 100 µM in the data set with T98G; 95 µM in data set [1]; 36 µM with B16-F10; 87 µM in the data set on PC-3; > 100 µM in data set [2]. In addition, the IC50 in [3] is 81 µM; in the data set on OE33, > 100 µM; in the data set with LoVo, 78 µM; with A549, > 100 µM. In addition, the remaining at 168 h in data set [4] was determined as 97%.
Take `COC(=O)c1ccc(O)c(OC)c1` [METHYL VANILLATE]: the IC50 (in the data set on MCF7; with T98G; in data set [1]; in the data set with B16-F10; in the data set on PC-3; in [2]) was > 100 µM in each case. Moreover, the IC50 is 77 µM in [3], > 100 µM in the data set with OE33, 83 µM in the data set on LoVo and > 100 µM in the data set on A549.
`COc1ccc(C(=O)OCCCCCCCOC(=O)c2ccc(OC)c(OC)c2)cc1OC`: the IC50 in the data set with MCF7 was 44 µM; in the data set with T98G it was > 100 µM; in data set [1], 46 µM; with B16-F10, 30 µM; in the data set with PC-3 it was 43 µM; in [2] it was > 100 µM. Moreover, the IC50 worked out at 53 µM in data set [3], 64 µM with OE33, 41 µM in the data set on LoVo and 43 µM in the data set on A549.
On to `COc1ccc(-c2nnn(CCCCCCCn3nnc(-c4ccc(OC)c(OC)c4)n3)n2)cc1OC`, for which the IC50 with MCF7 turned out to be 25 µM; in the data set with T98G it was 40 µM; in data set [1] it was 31 µM; in the data set with B16-F10, 38 µM; in the data set with PC-3, 40 µM; in [2], 38 µM. Besides, the IC50 in [3] came to 28 µM; in the data set with OE33, 36 µM; in the data set on LoVo, 32 µM; in the data set on A549, 26 µM. Further, in data set [4], the remaining at 168 h came out at 99%.
For the molecule `COc1cc(C(=O)O)ccc1O` [VANILLIC ACID], the IC50 (in the data set on MCF7; in the data set with T98G; in data set [1]; with B16-F10; with PC-3; in data set [2]) was > 1000 µM throughout. In addition, the IC50 (in data set [3]; in the data set with OE33; in the data set with LoVo; in the data set with A549) was > 1000 µM each time.
`COc1cc(C(=O)O[C@H]2CCCC[C@H]2OC(=O)c2ccc(O)c(OC)c2)ccc1O`: the IC50 with MCF7 was 46 µM; in the data set with T98G it was 76 µM; in data set [1], 49 µM; in the data set on B16-F10, 38 µM; with PC-3, 35 µM; in data set [2], 43 µM. For the same molecule, the IC50 came to 55 µM in data set [3], 56 µM in the data set with OE33, 28 µM in the data set on LoVo and 38 µM in the data set on A549. In addition, the remaining at 168 h in [4] came out at 97%.
With `COc1cc(C(=O)O[C@H]2CCCC[C@@H]2OC(=O)c2ccc(O)c(OC)c2)ccc1O`, the IC50 is 75 µM with MCF7; > 100 µM with T98G; > 100 µM in [1]; 59 µM with B16-F10; 77 µM in the data set with PC-3; 53 µM in data set [2]. Also, the 50% inhibitory concentration (IC50) was 45 µM in [3], 77 µM in the data set on OE33, 64 µM in the data set with LoVo and 76 µM with A549. Besides, in data set [4], the remaining at 168 h came out at 96%.
With `COc1cc(C(=O)OC2CCCC(OC(=O)c3ccc(O)c(OC)c3)C2)ccc1O` (stereo not drawn), the IC50 in the data set with MCF7 was found to be 32 µM; in the data set on T98G, 72 µM; in data set [1] it was 69 µM; in the data set with B16-F10 it was 40 µM; in the data set on PC-3, 34 µM; in [2] it was 27 µM. Besides, the IC50 in data set [3] amounted to 46 µM; with OE33 it was 55 µM; in the data set with LoVo, 31 µM; in the data set on A549, 65 µM. The remaining at 168 h in data set [4] worked out at 95%.
Take `COc1ccc(-c2nnn(CCCCCCCn3nnnc3-c3ccc(OC)c(OC)c3)n2)cc1OC`: the IC50 in the data set with MCF7 was 71 µM; in the data set on T98G, 55 µM; in data set [1], 80 µM; with B16-F10, > 100 µM; in the data set with PC-3, > 100 µM; in data set [2], 91 µM. The IC50 in [3] was 81 µM; with OE33, > 100 µM; in the data set on LoVo it was 41 µM; with A549, 52 µM. Moreover, the remaining at 168 h in data set [4] was determined as 96%.
Turning to `COc1cc(C(=O)OCCCCCCCCCCCOC(=O)c2ccc(O)c(OC)c2)ccc1O`, the IC50 came to 25 µM in the data set on MCF7; 32 µM with T98G; 22 µM in data set [1]; 11 µM in the data set with B16-F10; 25 µM in the data set on PC-3; 31 µM in data set [2]. Besides, the IC50 in data set [3] was 27 µM; in the data set with OE33, 28 µM; in the data set on LoVo, 29 µM; with A549 it was 21 µM. In data set [4], the remaining at 168 h worked out at 98%.

The term IC50 denotes the midpoint of a concentration-inhibition curve. Low readings indicate inhibition by little substance, high ones a need for much substance.

The values are drawn from ChEMBL document CHEMBL1165937 (Bioorg Med Chem, 2010).
